Experimental data taken from ChEMBL document CHEMBL3526048, “In vitro metabolism of rivoglitazone, a novel peroxisome proliferator-activated receptor γ agonist, in rat, monkey, and human liver microsomes and freshly isolated hepatocytes” (Drug Metab Dispos, 2011).

Tests used:
Format in all cases: ADME
Cytochrome P450 2D6 = Cytochrome P450 2D6 (Homo sapiens, UniProt P10635); test: (§1) Activity of human CYP2D6 expressed in microsomes isolated from baculovirus infected insect cell assessed as enzyme-mediated 5-(4-((6-hydroxy-1-methyl-1H-benzo[d]imidazol-2-yl)methoxy)benzyl)thiazolidine-2,4-dione formation at 20 uM after 2 hrs by radio-HPLC/LC-MS/MS analysis in presence of NADPH-generating system and NADPH-generating system/SAM
Cytochrome P450 3A5 = Cytochrome P450 3A5 (Homo sapiens, UniProt P20815); test: as §1, with “CYP3A5” for “CYP2D6”
How it was run: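 cDNA-expressed human CYP3A5 in baculovirus-insect-cell microsomes (1 mg/ml protein) was incubated with [¹⁴C]rivoglitazone (20 μM) in 50 mM potassium phosphate (pH 7.4) or 100 mM Tris-HCl (pH 7.5). NADPH-generating system: 2 mM NADP⁺, 20 mM glucose 6-phosphate, 2 units/ml G6PDH, 10 mM MgCl₂. Incubation ran 2 h at 37°C with shaking; insect-cell control supersomes served as control. Acetonitrile stop, supernatant concentrated, then radio-HPLC, LC-MS and LC-MS/MS.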

[1] = biological target: T1, UDP-glucuronosyltransferase 1A6 (Homo sapiens, UniProt P19224); test: Activity of human UGT1A6 expressed in microsomes isolated from baculovirus infected insect cell assessed as enzyme-mediated 2-mercapto-3-(4-((6-methoxy-1-methyl-1H-benzo[d]imidazol-2-yl)methoxy)phenyl)propanoic acid formation at 20 uM after 4 hrs by radio-HPLC/LC-MS/MS analysis in presence of UDPGA
T1 sequence (P19224 whole entry): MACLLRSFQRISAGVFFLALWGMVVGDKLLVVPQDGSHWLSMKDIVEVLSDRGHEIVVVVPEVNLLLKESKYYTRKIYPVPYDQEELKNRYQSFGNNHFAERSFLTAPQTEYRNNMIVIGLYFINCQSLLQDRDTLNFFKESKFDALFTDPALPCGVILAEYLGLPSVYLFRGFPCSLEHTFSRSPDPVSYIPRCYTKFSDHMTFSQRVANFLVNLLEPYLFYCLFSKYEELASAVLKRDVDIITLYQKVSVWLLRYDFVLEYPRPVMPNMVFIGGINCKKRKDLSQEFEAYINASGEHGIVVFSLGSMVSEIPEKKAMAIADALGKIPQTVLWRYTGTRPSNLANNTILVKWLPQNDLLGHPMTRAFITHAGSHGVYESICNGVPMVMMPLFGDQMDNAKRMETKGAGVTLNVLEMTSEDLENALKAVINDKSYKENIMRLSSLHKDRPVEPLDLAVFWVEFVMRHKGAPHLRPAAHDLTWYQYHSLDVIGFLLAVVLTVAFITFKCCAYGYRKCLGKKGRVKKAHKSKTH

[2] = biological target: T2, UDP-glucuronosyltransferase 1A1 (Homo sapiens, UniProt P22309); test: Activity of human UGT1A1 expressed in microsomes isolated from baculovirus infected insect cell assessed as enzyme-mediated (2S,3S,4S,5R,6R)-3,4,5-trihydroxy-6-(5-(4-((6-methoxy-1-methyl-1H-benzo[d]imidazol-2-yl)methoxy)benzyl)-2,4-dioxothiazolidin-3-yl)tetrahydro-2H-pyran-2-carboxylic acid formation at 20 uM after 4 hrs by radio-HPLC/LC-MS/MS analysis in presence of UDPGA
T2 sequence (P22309 whole entry): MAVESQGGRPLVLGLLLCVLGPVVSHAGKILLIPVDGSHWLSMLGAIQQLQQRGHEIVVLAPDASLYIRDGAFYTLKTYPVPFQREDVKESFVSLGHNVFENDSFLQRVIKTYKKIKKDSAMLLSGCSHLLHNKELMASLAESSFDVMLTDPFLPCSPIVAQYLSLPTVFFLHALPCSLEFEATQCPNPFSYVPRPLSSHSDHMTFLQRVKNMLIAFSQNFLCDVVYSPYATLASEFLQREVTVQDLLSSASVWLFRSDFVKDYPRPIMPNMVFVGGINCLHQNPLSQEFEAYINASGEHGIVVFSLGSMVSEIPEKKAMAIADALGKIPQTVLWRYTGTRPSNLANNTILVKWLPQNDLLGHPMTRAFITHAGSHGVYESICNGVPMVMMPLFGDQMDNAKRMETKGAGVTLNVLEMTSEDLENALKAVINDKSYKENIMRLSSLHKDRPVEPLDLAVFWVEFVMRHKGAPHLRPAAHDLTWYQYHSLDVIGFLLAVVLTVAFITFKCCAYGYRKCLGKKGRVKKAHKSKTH
How it was run: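 Alamethicin (50 μg/mg protein, 15 min on ice) pretreated expressed human UGT microsomes (1 mg/ml protein) from baculovirus-infected insect cells. Incubation with [¹⁴C]rivoglitazone (20 μM) in 100 mM Tris-HCl (pH 7.5) with 10 mM MgCl₂, started by 5 mM UDPGA, 4 h at 37°C with shaking. UGT insect-cell control supersomes were run alongside. Acetonitrile stop, concentrated supernatant analysed by radio-HPLC, LC-MS and LC-MS/MS.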

[3] = biological target: T1, UDP-glucuronosyltransferase 1A6; test: Activity of human UGT1A6 expressed in microsomes isolated from baculovirus infected insect cell assessed as enzyme-mediated (2S,3S,4S,5R,6R)-3,4,5-trihydroxy-6-(5-(4-((6-methoxy-1-methyl-1H-benzo[d]imidazol-2-yl)methoxy)benzyl)-2,4-dioxothiazolidin-3-yl)tetrahydro-2H-pyran-2-carboxylic acid formation at 20 uM after 4 hrs by radio-HPLC/LC-MS/MS analysis in presence of UDPGA
[4] = biological target: T3, UDP-glucuronosyltransferase 1A9 (Homo sapiens, UniProt O60656); test: Activity of human UGT1A9 expressed in microsomes isolated from baculovirus infected insect cell assessed as enzyme-mediated (2S,3S,4S,5R,6R)-6-((1-carboxy-2-(4-((6-methoxy-1-methyl-1H-benzo[d]imidazol-2-yl)methoxy)phenyl)ethylthio)carbonylamino)-3,4,5-trihydroxytetrahydro-2H-pyran-2-carboxylic acid formation at 20 uM after 4 hrs by radio-HPLC/LC-MS/MS analysis in presence of UDPGA
T3 sequence (O60656 whole entry): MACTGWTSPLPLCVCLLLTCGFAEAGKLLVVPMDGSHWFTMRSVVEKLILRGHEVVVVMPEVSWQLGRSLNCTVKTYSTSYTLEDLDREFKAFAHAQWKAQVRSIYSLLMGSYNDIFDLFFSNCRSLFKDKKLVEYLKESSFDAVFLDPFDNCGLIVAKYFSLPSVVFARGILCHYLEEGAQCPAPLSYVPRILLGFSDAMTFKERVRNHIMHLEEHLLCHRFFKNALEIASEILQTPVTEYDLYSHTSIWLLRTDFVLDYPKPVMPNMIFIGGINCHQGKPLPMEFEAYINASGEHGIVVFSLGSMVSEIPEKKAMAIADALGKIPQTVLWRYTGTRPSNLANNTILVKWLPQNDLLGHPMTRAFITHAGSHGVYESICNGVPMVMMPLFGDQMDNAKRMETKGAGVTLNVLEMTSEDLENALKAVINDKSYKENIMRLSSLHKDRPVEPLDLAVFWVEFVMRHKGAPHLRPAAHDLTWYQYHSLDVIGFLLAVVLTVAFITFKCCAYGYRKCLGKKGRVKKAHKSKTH

Chain of Cytochrome P450 2D6 (P10635 whole entry): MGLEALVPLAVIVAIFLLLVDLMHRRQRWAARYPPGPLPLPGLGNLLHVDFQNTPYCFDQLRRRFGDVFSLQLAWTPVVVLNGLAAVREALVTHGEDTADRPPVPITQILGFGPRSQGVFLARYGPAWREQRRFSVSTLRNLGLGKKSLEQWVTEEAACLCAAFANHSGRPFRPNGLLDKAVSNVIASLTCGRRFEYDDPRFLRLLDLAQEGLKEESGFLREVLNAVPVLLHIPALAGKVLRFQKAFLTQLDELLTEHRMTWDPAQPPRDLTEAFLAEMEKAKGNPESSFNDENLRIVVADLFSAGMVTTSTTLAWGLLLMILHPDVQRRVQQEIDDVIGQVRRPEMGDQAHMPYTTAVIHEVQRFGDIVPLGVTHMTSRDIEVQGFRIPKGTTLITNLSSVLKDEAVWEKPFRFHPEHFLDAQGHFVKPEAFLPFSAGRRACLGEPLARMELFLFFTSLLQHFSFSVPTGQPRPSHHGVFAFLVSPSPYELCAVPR
Chain of Cytochrome P450 3A5 (P20815 whole entry): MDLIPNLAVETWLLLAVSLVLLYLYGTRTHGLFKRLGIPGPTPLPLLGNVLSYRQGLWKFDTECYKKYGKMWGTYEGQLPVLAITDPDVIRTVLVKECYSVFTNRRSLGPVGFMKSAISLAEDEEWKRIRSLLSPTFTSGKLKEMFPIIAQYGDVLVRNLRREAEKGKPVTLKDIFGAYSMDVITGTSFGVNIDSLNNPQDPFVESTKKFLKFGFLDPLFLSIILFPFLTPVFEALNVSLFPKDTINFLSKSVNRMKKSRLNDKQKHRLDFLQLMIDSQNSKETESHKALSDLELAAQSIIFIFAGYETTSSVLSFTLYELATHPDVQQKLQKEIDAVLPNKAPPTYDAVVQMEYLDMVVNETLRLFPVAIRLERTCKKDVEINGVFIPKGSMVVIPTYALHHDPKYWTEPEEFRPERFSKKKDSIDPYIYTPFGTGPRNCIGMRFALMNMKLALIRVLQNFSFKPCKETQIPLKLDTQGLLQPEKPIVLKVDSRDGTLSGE

COc1ccc2nc(COc3ccc(C[14CH]4SC(=O)NC4=O)cc3)n(C)c2c1.Cl (racemic)
Drug metabolism (Cytochrome P450 2D6): metabolite_detected | Drug metabolism (Cytochrome P450 3A5): metabolite_detected | Drug metabolism [1]: metabolite_not_detected | Drug metabolism [2]: metabolite_not_detected | Drug metabolism [3]: metabolite_not_detected | Drug metabolism [4]: metabolite_not_detected
